Screens deposited in PubChem by several laboratories.
Rows were chosen to be rich in hits. Some 5.7% of all compounds tested hit in one or more screens of this group.
SKKanGAS inh – blocks kanamycin growth of S. pyogenes SKKanGAS strain. BacTiter-Glo, 6 h. inhibition, % at 7.5 µM. 300,000 compounds, 1.3% hits. AID 1662;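 active means mean replicate score, as percent of positive control median, at least 50; inconclusive means mean below 50 but one replicate at or above 50; inactive means mean and every replicate below 50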;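 further: strain carries kanamycin resistance gene driven by streptokinase promoter and grows in 40 µg/ml kanamycin; loss of luminescence reflects streptokinase promoter inhibition or plain growth inhibition; 0% = median of DMSO wells and 100% = positive control at its reference dose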
T cruzi repl – blocks replication of Trypanosoma cruzi. T. cruzi beta-gal in NIH3T3, luminescence, 90 h. inhibition, % (no concentration beside the values). 300,000 compounds, 1.4% hits. AID 1885;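 active means mean inhibition across valid replicates above about 55%, limit read from the data; inconclusive means mean below that limit but half or more replicates reach it; inactive means mean below it, under half of replicates reach it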;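 further: signal also drops with host cell toxicity which is not excluded here; 0% = plate median of DMSO wells and 100% = zero luminescence signal; higher percent means less beta-gal luminescence so fewer parasites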
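assay system = mouse NIH/3T3 fibroblasts infected with β-gal-expressing T. cruzi Tulahuen C4 | input = 5,000 NIH/3T3 host cells per well | buffer or medium = DMEM plus 2% FBS | timing = 3 h host attachment, then at least 90 h co-culture | measured by = GalScreen luminescence, 60 min | evaluation = luminescence reflecting intracellular parasite burden, expressed as percent inhibition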
CSC inhib – cancer stem cell inhibition; cancer stem cell-like cells viability, luminescence; inhibition, % at 7.5 µM; 300,000 compounds, 1.1% hits; in the data active means inhibition above about 75%; inconclusive means no clear call, values can overlap the other calls; tested in HMLE shEcad cells
Beta apoptosis – beta cell apoptosis inhibition. INS-1E cytokine-induced death, ATP luminescence, 48 h; percent of positive-control rescue, neutral wells zero. protection from apoptosis, % (test concentration not listed). 300,000 compounds, 0.8% hits;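 active means Every replicate reaches about 75%, or at least half do and their mean reaches it too, limit read from the data; inconclusive means At least half of replicates reach the limit but their mean does not; inactive means Under half of replicates reach the limit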;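 further: 0% = cytokine-treated negative control wells and 100% = positive control rescue; higher means more ATP so stronger rescue from cytokine killing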
Mdm2 MdmX PPI – human Mdm2/MdmX binding inhibition. O15151+Q00987. SaOS-2 split-luciferase Mdm2/MdmX complementation, luminescence. inhibition, % at 8 µM. 330,000 compounds, 3% hits. AID 485346;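 active means inhibition of at least 50% at 8 µM in the primary screen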
Target sequence (O15151 whole entry, looked up): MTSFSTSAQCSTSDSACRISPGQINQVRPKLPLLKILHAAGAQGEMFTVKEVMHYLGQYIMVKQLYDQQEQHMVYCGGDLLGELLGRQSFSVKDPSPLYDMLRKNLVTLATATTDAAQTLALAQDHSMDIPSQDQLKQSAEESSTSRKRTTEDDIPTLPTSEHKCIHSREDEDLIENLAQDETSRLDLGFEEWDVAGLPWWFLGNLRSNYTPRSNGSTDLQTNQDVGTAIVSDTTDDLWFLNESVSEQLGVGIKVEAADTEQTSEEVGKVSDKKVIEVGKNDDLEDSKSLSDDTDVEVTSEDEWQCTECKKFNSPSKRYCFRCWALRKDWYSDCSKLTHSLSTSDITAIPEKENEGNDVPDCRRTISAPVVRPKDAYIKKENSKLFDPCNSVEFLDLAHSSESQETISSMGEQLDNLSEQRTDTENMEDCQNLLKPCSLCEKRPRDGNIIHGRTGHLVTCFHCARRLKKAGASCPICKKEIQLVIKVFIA
Target sequence (Q00987 whole entry, looked up): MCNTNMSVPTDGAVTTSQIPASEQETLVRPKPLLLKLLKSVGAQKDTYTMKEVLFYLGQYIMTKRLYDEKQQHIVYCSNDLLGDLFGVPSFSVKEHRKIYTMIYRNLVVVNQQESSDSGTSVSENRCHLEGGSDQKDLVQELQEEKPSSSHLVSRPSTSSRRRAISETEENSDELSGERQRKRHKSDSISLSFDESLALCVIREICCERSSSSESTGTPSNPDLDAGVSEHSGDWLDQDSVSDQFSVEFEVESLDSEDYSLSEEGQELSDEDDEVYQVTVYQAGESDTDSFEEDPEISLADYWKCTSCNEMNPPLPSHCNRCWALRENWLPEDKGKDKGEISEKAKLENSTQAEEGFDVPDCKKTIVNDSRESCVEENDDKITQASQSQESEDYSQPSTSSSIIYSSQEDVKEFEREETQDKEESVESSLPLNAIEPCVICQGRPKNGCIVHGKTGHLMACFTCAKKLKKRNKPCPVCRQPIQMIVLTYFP
Calb FLC – C. albicans growth modulation with fluconazole; C. albicans CaCi-2 (fluconazole-resistant clinical isolate) + fluconazole, Alamar Blue growth, 48 h; growth inhibition, % (concentration not given with the values); 300,000 compounds, 0.57% hits; AID 1979;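 active means growth inhibition above about 58% in most replicates, limit read from the data, passing the limit was not always enough; inconclusive means exactly half the replicates above a set limit; inactive means most replicates below a set limit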;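 further: all wells also contain fluconazole at 8 µg/ml as a sub-toxic cotreatment; 0% = median of DMSO wells and 100% = median of geldanamycin control wells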
Active calls of the source: *; ? = inconclusive; . = no result given.

SMILES	SKKanGAS inh	T cruzi repl	CSC inhib	Beta apoptosis	Mdm2 MdmX PPI	Calb FLC
CC(C)(C)c1cc(C(=O)NNc2cccc(Cl)c2)n(Cc2ccccc2)n1	32	50	128*	23	17	-6
CC(C)c1ccc(S(=O)(=O)/N=C2/C=C(Sc3ncn[nH]3)C(=O)c3ccccc32)cc1	.	.	105*	132*	.	.
OCCN(CCO)c1ccc(C(c2ccc(Cl)cc2)c2ccc(N(CCO)CCO)cc2Cl)c(Cl)c1	93*	6	22	1	16	2
C(=C\c1ccccc1)/CN1CCN(c2ncnc3c2oc2ccccc23)CC1	18	-12	-12	50	-1	92*
CCn1c(C)nc2cc(C(=O)N/N=C/c3cccc(OC)c3O)ccc21	8	-23	109*	.	35	108*
Fc1ccc(N2CCN(c3ncnc4c3nnn4Cc3ccccc3Cl)CC2)cc1	23	63*	62	16	-5	10
Cc1cc(=O)[nH]c2c(C)c(N)ccc12	3	-19	.	-3	-21	-3
CCOC(=O)c1[nH]c(CN2CCN(c3ccc(OC)cc3)CC2)c(C(=O)OCC)c1C	0	24	2	8	0	0
Cc1cc(N2CCN(c3ccc(C(F)(F)F)cc3[N+](=O)[O-])CC2)c2ccccc2n1	14	49	97*	15	34	39
COc1ccc(NC(=S)NC(NC(=O)c2ccc(Cl)cc2Cl)C(Cl)(Cl)Cl)c([N+](=O)[O-])c1 (configuration not stated)	50*	34	.	.	30	-6
Cc1cc(N=NC(=O)c2ccccc2)ccc1O	.	-6	-1	-6	-4	.
CCCCCC(=O)Nc1cc(S(=O)(=O)N2CCOCC2)ccc1N1CCN(C)CC1	0	64*	2	0	14	-6
Cc1sc2ncnc(NC3CCN(Cc4ccccc4)CC3)c2c1C	-1	58*	22	77*	18	34
Cc1ccnc(NC(=O)Cc2ccc([N+](=O)[O-])cc2)c1	-3	13	.	-4	14	-23
Nc1nnnn1/N=C/c1cccc(Oc2ccccc2)c1	-16	-5	-13	-14	26	78*
CCCCN1CC[C@H]2C=CC[C@@H](C(=O)NCCc3ccccc3)[C@H]2C1=O	-1	-3	-15	0	15	-8
N#Cc1cccc(S(=O)(=O)NCC(=O)OCC(=O)c2ccc[nH]2)c1	0	-7	-19	-1	2	12
O=C(NC12CC3CC(CC(C3)C1)C2)c1ccc(-c2ccc(Br)cc2)o1	56*	48	6	18	-16	0
Cc1nc(C(F)(F)F)ccc1C(=O)N1CCCCC1	42	-6	-12	-3	-5	-8
COCC(=O)Nc1cc(Cl)ccc1C	8	-2	.	-11	10	-15
CN(c1ccccc1)S(=O)(=O)c1ccc(Cl)c(C(=O)Nc2ccc(-c3nc4ccccc4[nH]3)cc2)c1	28	57*	44	5	29	?
CCCCCCCCCCCCCCCC(O)C(N)CO (configuration not stated)	75*	9	56	.	39	.
C#Cc1cccc(NC(=O)c2ccc(Cl)cc2Cl)c1	-3	-1	8	2	-88	-18
Cc1cccc(/C=N/Nc2cc(N3CCOCC3)nc(N3CCOCC3)n2)c1	-9	69*	46	9	18	-12
CN(C)CCOC(=O)c1sc2ccccc2c1Cl	-7	4	-5	2	30	110*
SMILES	SKKanGAS inh	T cruzi repl	CSC inhib	Beta apoptosis	Mdm2 MdmX PPI	Calb FLC
CCc1cc2c(=O)nc3n(c2s1)Cc1ccccc1/C3=C(/O)c1ccccc1Cl	26	17	.	89*	47	-5
COc1ccc(-n2c(SCC(=O)NC3CC3)nc3ccccc3c2=O)cc1OC	.	.	.	-5	11	.
Cc1ccc(Cc2cnc(N3C(=N)SC(C)C3=O)s2)cc1 (configuration not stated)	90*	1	43	8	10	82*
O=C(COc1ccccc1)Nc1c2c(nn1-c1ccccc1)CS(=O)C2 (configuration not stated)	-1	-9	3	-2	-1	-3
CSc1ncccc1C(=O)N1CCCC(Nc2ccc(C)c(C)c2)C1 (configuration not stated)	-3	0	11	-1	17	-11
C/C(CC(=O)Nc1c(C)cc(C)cc1C)=N\NC(=O)c1cnccn1	0	9	-1	-7	-18	-9
N#C/C(=C\c1ccc(Sc2ccccc2)o1)c1nc2ccccc2[nH]1	7	61*	8	.	-84	-1
O=C(Oc1ccc(/C=N/Nc2nc(N3CCCCC3)nc(N3CCCCC3)n2)cc1)c1ccco1	14	21	-12	.	15	15
O=C(CSc1nnc2ccc(-c3ccccc3)nn12)NCC1CCCO1 (configuration not stated)	-1	3	-11	-7	-3	2
Cc1ccc(NC(=S)N(Cc2ccc(Br)cc2)Cc2ccc(C(=O)O)cc2)cc1C	53*	-6	4	0	-26	13
Cc1ccc([N+](=O)[O-])c(OCCN2CCCCCC2)c1	-6	-1	-1	79*	-2	-30
Cc1ccc(C(=O)OCc2nnc(-c3ccccc3)o2)cc1S(=O)(=O)N1CCOCC1	-12	-6	-7	.	-2	2
Cc1cccc(NC(=O)CCc2nnc3ccc(N4CCC(C)CC4)nn23)n1	2	-1	-3	1	31	3
Cc1sc2ncnc(SCC(=O)N3CCCC(C(F)(F)F)C3)c2c1C (configuration not stated)	55*	17	-1	.	-34	2
O=C(Nc1nncs1)c1cc(S(=O)(=O)N2CCOCC2)ccc1Cl	-4	-10	.	-3	0	-1
COC(/C(=N/O)c1ccc(Cl)cc1)c1ccccc1 (configuration not stated)	10	2	6	100*	10	5
COc1ccc(-n2nnnc2SCC(=O)Nc2ccc(OC)cc2OC)cc1	-3	0	-17	-3	-3	-7
c1ccc(CCN2CCN(c3ncnc4c3cnn4-c3ccccc3)CC2)cc1	-3	64*	17	3	-22	-5
CCCCNc1c(-c2ccc(-c3ccc(C(C)=O)cc3)c(OC)c2)nc2cnccn12	64*	24	10	8	10	-3
COc1ccc(NC(=O)C2=CC=CN3CCS(=O)(=O)N=C23)c(OC)c1	.	.	-13	-1	11	.
Oc1ccc(Cl)cc1C1=NNC(c2cc(Br)cc3c2OCOC3)C1 (configuration not stated)	32	10	0	15	28	70*
N=c1c(C(=O)NCc2ccc(F)cc2)cc2c(=O)n3ccccc3nc2n1Cc1cccnc1	-6	70*	-3	.	-36	-7
O=C(Nc1ncc(Cc2cccc(Cl)c2Cl)s1)c1ccc([N+](=O)[O-])cc1	21	48	59	.	46	-1
